In data set [1] the target is T1, Amyloid-beta precursor protein (Homo sapiens, UniProt P05067). The data set is described as follows: Inhibition of amyloid beta42 aggregation assessed as reduction in fluorescence after 4 days by thioflavin T-based fluorometry. An outline of the steps:
(§1)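 Aβ42 at 25 μM was incubated with a range of compound concentrations in triplicate at 37°C with shaking for four days, read at t=0 and t=4 d. Compound was taken from a 10 mM DMSO stock diluted in PBS. Aliquots were added to 25 μM ThT in 50 mM glycine, pH 8, for 5 min, then read at ex 446/em 490 nm. IC50 was taken from % fluorescence of untreated control.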

The nature of data set [2]: Drug degradation in aqueous buffer assessed as 3,5-dichloro-2-hydroxybenzaldehyde formation up to 24 hrs by LC-MS analysis at pH 7.4. The format is physicochemical. Particulars: pH 7.4, 24 h.
Data set [3] can be described thus: Drug degradation in aqueous buffer assessed as N-(2-amino-4-methylphenyl)-4-chlorobenzenesulfonamide formation up to 24 hrs by LC-MS analysis at pH 7.4. The format is physicochemical. The following applies: pH 7.4, 24 h.
Data set [4] concerns the target T1, Amyloid-beta precursor protein. Briefly: Inhibition of amyloid beta42 aggregation assessed as reduction in fluorescence measured immediately post-compound addition by thioflavin T-based fluorometry. An outline of the steps: as §1
Data set [5] is described as follows: Drug degradation in aqueous buffer assessed as (E)-N-(2-(3,5-dichloro-2-hydroxybenzylideneamino)-4-methylphenyl)benzo[b]oxirene-3-sulfonamide formation up to 24 hrs by LC-MS analysis at pH 7.4. The format is physicochemical. The following applies: pH 7.4, 24 h.
Data set [6] in a line: Drug degradation in aqueous buffer assessed as N-(2-amino-4-methylphenyl)benzo[b]oxirene-3-sulfonamide formation up to 24 hrs by LC-MS analysis at pH 7.4. The format is physicochemical. Particulars: pH 7.4, 24 h.
In data set [7] the target is T1, Amyloid-beta precursor protein. The data set is described as follows: Inhibition of amyloid beta42 aggregation assessed as inhibition of fibril formation at 25 uM after 5 days by circular dichroism. An outline of the steps:
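Circular dichroism: 25 μM Aβ42 alone or mixed 1:1 with 25 μM compound, incubated at 37°C with orbital shaking at 200 rpm. Spectra taken every 24 h for 5 days at 37°C in a 1-mm cell, 190–260 nm, 0.2-nm resolution, 1-nm bandwidth, background-subtracted and averaged. Compound dissolved to 10 mM in NaOH, then diluted in PBS.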
Background: Circular dichroism is the unequal absorption of left and right circularly polarised light.

In the next data set the test system is PC-12. Briefly: Cytotoxicity against rat PC12 cells assessed as reduction in cell viability at 50 uM after 48 hrs by MTT assay. The format is cell-based. The following applies: pc-12, 48 h. In general terms: Tetrazolium dyes change colour on reduction, which living cells bring about.
Data set [8] in a line: Inhibition of amyloid beta42 assessed as decrease in mature fibril formation at 25 uM after 4 days by […] electron microscopy. In outline: (§2)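 Negative-stain TEM: 25 μM Aβ42 alone or with 25 μM compound (1:1), incubated four days at 37°C. Aliquots spotted 2 min on glow-discharged carbon-coated Formvar grids and stained with 1% uranyl acetate.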
A short description of data set [9]: Inhibition of amyloid beta42 assessed as increase in amorphous aggregates at 25 uM after 4 days by […] electron microscopy. An outline of the steps: as §2

Each structure is given as a SMILES string. The source made the active and inactive calls. The rule behind the calls is not given here.

T1 sequence (P05067 whole entry): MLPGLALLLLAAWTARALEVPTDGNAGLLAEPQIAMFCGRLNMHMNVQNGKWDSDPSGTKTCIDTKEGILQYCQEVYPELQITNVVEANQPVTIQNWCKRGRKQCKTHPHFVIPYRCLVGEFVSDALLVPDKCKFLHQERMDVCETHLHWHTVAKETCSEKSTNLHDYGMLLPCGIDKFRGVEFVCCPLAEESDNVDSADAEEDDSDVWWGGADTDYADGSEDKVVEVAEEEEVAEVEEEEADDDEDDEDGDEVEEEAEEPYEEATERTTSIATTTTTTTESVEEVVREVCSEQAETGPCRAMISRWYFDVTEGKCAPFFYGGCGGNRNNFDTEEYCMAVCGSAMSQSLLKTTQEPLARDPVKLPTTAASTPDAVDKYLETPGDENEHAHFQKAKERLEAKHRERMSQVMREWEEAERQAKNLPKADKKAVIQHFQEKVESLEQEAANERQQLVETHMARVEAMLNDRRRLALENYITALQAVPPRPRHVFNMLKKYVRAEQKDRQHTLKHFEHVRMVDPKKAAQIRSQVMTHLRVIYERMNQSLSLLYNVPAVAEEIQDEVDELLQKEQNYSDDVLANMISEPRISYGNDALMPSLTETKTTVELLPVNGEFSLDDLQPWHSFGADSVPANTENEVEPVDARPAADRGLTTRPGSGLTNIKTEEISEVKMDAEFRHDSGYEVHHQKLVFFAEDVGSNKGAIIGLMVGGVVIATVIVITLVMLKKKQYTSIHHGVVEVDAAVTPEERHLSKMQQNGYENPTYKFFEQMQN

In the case of `O=Cc1cc(Cl)cc(Cl)c1O`, the inhibition result in data set [1] is “inactive”. The Drug degradation result in data set [2] is “Active”.

The IC50 is the concentration that gives 50% inhibition. Turning to `Cc1ccc(NS(=O)(=O)c2ccc(Cl)cc2)c(N)c1`, in data set [1], the IC50 is 23 µM and the inhibition entry was “Dose-dependent effect”. Moreover, in data set [3], the Drug degradation result is given as “Active”. Further, the IC50 in data set [4] turned out to be 30 µM.

For the molecule `Cc1ccc(NS(=O)(=O)c2ccc3c(c2)O3)c(/N=C/c2cc(Cl)cc(Cl)c2O)c1`, the Drug degradation entry in data set [5] is “Active”.

For the molecule `Cc1ccc(NS(=O)(=O)c2ccc3c(c2)O3)c(N)c1`, the Drug degradation result in [6] is given as “Active”.

On to `Cc1ccc(NS(=O)(=O)c2ccc(Cl)cc2)c(/N=C/c2cc(Cl)cc(Cl)c2O)c1`, for which the inhibition result in data set [7], in data set [8] and in data set [9] was “Active” each time. In addition, the IC50 came to 13 µM in [1] and 62 µM in data set [4]. For the same molecule, the inhibition entry in data set [1] was “Dose-dependent effect”. Further, the Activity in the data set on PC-12 is given as 40%.

(Values after ChEMBL document CHEMBL2062413, “Design of β-amyloid aggregation inhibitors from a predicted structural motif” (J Med Chem, 2012).)
